In the library only some 2.4% were active in any assay of this set; here they are far more common.
Ecoli rRNA inh: inhibitors of bacterial rRNA selective over humanized ribosomes; 1.6% of 350,000 active; GFP signal change (wild-type ribosome), % (test concentration not listed); E. coli WT GFP vs humanized-ribosome RFP mutants, fluorescence, 24 h; active compounds read low; DMSO median 0, no signal -100;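 active means significant combined selectivity score with lowered wild-type GFP, culture density cut under 30%, mutant RFP and density less affected; inactive means any of these conditions unmet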
LGR2 antag: blocks bursicon-induced cAMP signaling via Drosophila LGR2 | AID 720647 | HEK293 LGR2, CRE-luciferase, bursicon-stimulated, 4 h | 0.35% of 380,000 active | inhibition, % at 9.99 µM;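 active means drop in luminescence signal, shown as inhibition above about 50% in the replicate tests, limit read from the data, passing the limit was not always enough; inconclusive means probably only some replicates passing the limit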;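 further: agonist challenge used bursicon conditioned medium at about half maximal strength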
EWS-Fli block: EWS/Fli transcriptional activity inhibition. 0.67% of 350,000 active. A673 NR0B1-luciferase reporter, viability-normalised. inhibition, % at 12.6 µM;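 active means mean inhibition of at least 50% after viability correction, with every replicate also passing that limit; inconclusive means mean reaches 50% but only one of two replicates passes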;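 further: firefly luciferase signal divided by Alamar Blue viability fluorescence both relative to DMSO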
E-selectin induc: E-selectin induction on HUVECs. P16581. 0.37% of 260,000 active. activation, % at 7.58 µM. HUVEC E-selectin immunofluorescence imaging; normalized: neutral wells 0, TNF-alpha wells 100;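 active means mean E-selectin-positive cell signal at least 10% of the positive control, reached in at least 60% of replicates, without over 20% cell loss; inconclusive means no rule given, readout overlaps actives, possibly toxicity-flagged; inactive means the rest, including those meeting only one limit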
Target sequence (P16581 whole entry, looked up): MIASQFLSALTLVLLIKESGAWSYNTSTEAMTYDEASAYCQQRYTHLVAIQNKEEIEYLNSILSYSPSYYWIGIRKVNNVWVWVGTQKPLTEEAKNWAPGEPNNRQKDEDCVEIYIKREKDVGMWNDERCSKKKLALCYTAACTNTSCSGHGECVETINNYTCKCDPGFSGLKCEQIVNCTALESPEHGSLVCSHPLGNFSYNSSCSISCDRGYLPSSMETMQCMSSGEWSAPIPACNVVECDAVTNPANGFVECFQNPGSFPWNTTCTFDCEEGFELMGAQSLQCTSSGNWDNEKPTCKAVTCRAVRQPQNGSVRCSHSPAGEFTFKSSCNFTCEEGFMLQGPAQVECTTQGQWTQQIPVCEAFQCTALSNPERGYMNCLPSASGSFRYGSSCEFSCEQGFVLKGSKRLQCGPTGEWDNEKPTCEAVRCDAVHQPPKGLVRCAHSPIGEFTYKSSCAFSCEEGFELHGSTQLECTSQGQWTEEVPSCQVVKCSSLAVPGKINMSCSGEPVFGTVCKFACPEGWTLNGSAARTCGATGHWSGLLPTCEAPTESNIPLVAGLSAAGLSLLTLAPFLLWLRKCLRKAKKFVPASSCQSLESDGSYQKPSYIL
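material = human umbilical vein endothelial cells (HUVEC), E-selectin induction | quantity = 3,000 cells/well | medium = EGM-2 growth medium on 0.1% gelatin-coated wells | technique = immunofluorescence imaging | read-out basis = % PE-positive cells | control set = TNF-alpha positive control, DMSO neutral control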
Hits are given with their value; i = inactive; ? = inconclusive; nt = no result shown; ! = a repeat was not active.

SMILES	Ecoli rRNA inh	LGR2 antag	EWS-Fli block	E-selectin induc
CCCN1C[C@@H](C)[C@@H](OC)CN(C)C(=O)c2cc(NC(=O)Nc3cccc(OC)c3)ccc2OC[C@H]1C	i	i	i	i
Cn1nc(-c2ccccn2)nc2c(=O)n(C)c(=O)nc1-2	i	103	i	i
CN1CCN(C(=O)C[C@@H]2CC[C@H]3[C@@H](COC[C@H](O)CN3Cc3ccc(Oc4ccccc4)cc3)O2)CC1	i	i	i	i
C[C@H]1CN([C@@H](C)CO)C(=O)c2cc(NS(C)(=O)=O)ccc2O[C@H]1CN(C)Cc1ccc(C(F)(F)F)cc1	i	i	i	i
O=C(Nc1cccc(F)c1)N1C[C@H]2[C@@H](c3ccccc31)[C@@H](CO)N2C(=O)Cc1ccccn1	i	i	i	i
Cc1ccc(Nc2c(-c3ccc(C)o3)nc3cnccn23)cc1	i	nt	i	i
COc1ccc2cc(CO)c(Cl)nc2c1	i	i	i	nt
Cc1ccc(C[n+]2cc(-c3ccc(Cl)cc3)n3c2CCC3)cc1	-46.8	i	i	i
N#Cc1ccc(/C=C/C(=O)c2cccnc2)cc1	i	81	i	i
CC(=O)N(C)C[C@@H]1Oc2ccc(NS(C)(=O)=O)cc2C(=O)N(C)C[C@H]1C	i	nt	nt	nt
C[C@H](CO)N1C[C@H](C)[C@@H](CN(C)Cc2ccccc2)Oc2c(NC(=O)C3CC3)cccc2C1=O	i	i	i	102.1!
COc1ccc(CNC(NC(=O)c2ccccc2)(C(F)(F)F)C(F)(F)F)cc1	-19	i	i	i
Cn1ccc(=O)c2cc([N+](=O)[O-])ccc21	-26	i	i	i
CC(=O)Nc1ccc(S(=O)(=O)N(Cc2cccnc2)Cc2cc3ccccc3[nH]c2=O)cc1	i	i	nt	nt
Fc1ccc(NC(=S)N2CCN(c3cccc(C(F)(F)F)c3)CC2)cc1	i	i	i	147.8
CCN(CC)c1ccc(/C=C/C(=O)c2cccnc2)cc1	i	i	i	i
N#CC1=CN(Cc2ccccc2)C=C(/C=N/Nc2ccccc2)C1	i	i	i	i
N#Cc1c(N)[nH]c(C(=O)c2ccccc2)c1-c1ccccc1Br	i	i	i	i
O=C(c1ccccc1F)N1CC2(C1)[C@@H](c1ccccc1)[C@@H](CO)N2CC1CCCC1	i	i	i	i
COc1cc(OC)c2c(-c3cccc(-c4ccc(OC)c(OC)c4)c3)cc(=O)oc2c1	i	i	52.9	i
CO[C@@H]1CN(C)C(=O)c2ccc(NC(=O)c3cccc(F)c3)cc2OC[C@@H](C)N(C(C)=O)C[C@H]1C	i	nt	nt	nt
CC(C)NC(=O)Nc1ccc2c(c1)CC(=O)N([C@@H](C)CO)C[C@@H](C)[C@@H](CN(C)Cc1ccc(C(=O)O)cc1)O2	i	i	i	i
C[C@@H]1CCCCO[C@@H](CN(C)C(=O)CCC(F)(F)F)[C@H](C)CN([C@@H](C)CO)C(=O)c2cc(NS(=O)(=O)c3cn(C)cn3)ccc2O1	i	i	i	i
Cc1noc(C)c1NC(=O)N(C)C[C@H]1Oc2c(NC(=O)c3ccncc3)cccc2C(=O)N([C@H](C)CO)C[C@H]1C	i	i	i	i
C[C@@H]1CN([C@H](C)CO)C(=O)c2c(c3ccccc3n2C)-c2ccccc2CO[C@@H]1CN(C)S(=O)(=O)c1ccc(C(F)(F)F)cc1	i	53	i	i
SMILES	Ecoli rRNA inh	LGR2 antag	EWS-Fli block	E-selectin induc
CN(C)CCn1c(COc2ccccc2)nc2ccccc21	i	i	i	nt
COc1ccc(CC2(CO)CCN(Cc3ccc4nsnc4c3)CC2)cc1	i	i	i	nt
Cc1nc(Sc2ccc(Cl)cc2)c(C#N)c(C)c1[N+](=O)[O-]	-20	i	i	i
Nc1c(O)ccc2c1C(=O)c1ccccc1C2=O	-56.0	i	i	i
N#Cc1c(N)n(-c2ccc(N)cc2)c2nc3ccccc3nc12	nt	nt	i	nt
COc1cc(N/N=C/c2ccc(N(C)C)cc2)ncn1	i	74	i	i
Cc1[nH]c2ccccc2c1/C=N/Nc1nc2ccccc2[nH]1	-47.0	99.5	i	i
NNC(=S)NC1CC2CC1C1C=CCC21 (stereo not given)	-21	i	i	i
C[C@H](CO)N1C[C@H](C)[C@@H](CN(C)Cc2ccc(C(=O)Nc3ccccc3N)cc2)Oc2ccc(NS(=O)(=O)c3cn(C)cn3)cc2CC1=O	i	i	i	i
O=C(Cc1cccc(NC(=O)C2CCCN(C(=O)CCc3ccccc3)C2)c1)Nc1cccc(C(=O)N2CCOCC2)c1 (stereo not given)	i	i	i	i
COc1ccc(C(=O)Nc2ccc3nc(C)sc3c2)cc1OC	-20	i	i	nt
CC(C)NC(=O)Nc1ccc2c(c1)CC(=O)N([C@H](C)CO)C[C@H](C)[C@@H](CN(C)Cc1ccc(C(=O)O)cc1)O2	i	i	i	39
COc1ccc(CN(C)CC(=O)Nc2cccc3ccccc23)cc1F	i	i	i	i
C[C@H](CO)N1C[C@H](C)[C@@H](CN(C)C(=O)Nc2ccc(F)cc2)Oc2ccc(NC(=O)Nc3ccccc3)cc2C1=O	i	i	i	i
COC(=O)c1ccc(CNC(=O)c2ccc(OC)c(S(=O)(=O)NC3CCCC3)c2)cc1	i	i	i	98.6
COc1ccc(NC(=O)c2cc(-c3ccccc3Cl)on2)cc1	i	i	i	i
CCNC(=O)C[C@@H]1CC[C@@H]2[C@H](COC[C@H](O)CN2C(=O)Nc2ccc(C(F)(F)F)cc2)O1	i	i	i	i
COc1cc(-c2nnc(SCC(=O)c3ccccc3)o2)cc(OC)c1OC	-25	i	i	nt
C[C@@H]1CN([C@H](C)CO)C(=O)c2cc(NS(=O)(=O)c3cccs3)ccc2O[C@H]1CN(C)Cc1ccc(Cl)c(Cl)c1	i	i	i	i
CC1CCN(C(=S)NC(=O)c2cccs2)CC1	-21.9	i	i	i
O=S(=O)(Nc1ccc(S(=O)(=O)N2CCCCCC2)cc1)c1cccs1	i	i	nt	nt
COc1cc(-c2noc(C)c2/C=C/c2ccc(C(=O)O)cc2)cc(OC)c1OC	i	i	i	i
C[C@H](CO)N1C[C@H](C)[C@H](CN(C)Cc2ccncc2)Oc2c(NC(=O)Nc3ccccc3)cccc2C1=O	i	i	i	i
Cc1cc(C)cc(NC(=S)N2CCN(c3ccccn3)CC2)c1	-22	i	i	i
C[C@@H]1CCCCO[C@H](CN(C)Cc2ccc(Cl)c(Cl)c2)[C@@H](C)CN([C@@H](C)CO)C(=O)c2cc(NC(=O)C3CCCCC3)ccc2O1	i	i	i	i
SMILES	Ecoli rRNA inh	LGR2 antag	EWS-Fli block	E-selectin induc
COc1ccccc1/C=N\NC(=O)c1ccc(COc2ccc(C)c(C)c2)o1	i	i	i	48.1
CCCCCCCCCC[n+]1cccc2c3ccccc3ccc21	i	75.8	i	i
COc1ccc(OC)c(/C=C/C(=O)c2ccc3c(c2)OCCO3)c1	-25	i	i	i
Cc1c(CC(Cl)(Cl)Cl)c2c(n1O)CC(C)(C)CC2=O	-31.6	i	i	i
COc1ccc2c3c(n(C)c2c1)[C@@H](CO)N(C(=O)c1cnccn1)CC31CCN(C(=O)c2cnccn2)CC1	i	i	i	i
CN(C)C(=O)c1ccc(-c2ccc(C3[C@@H]4CN(Cc5nccs5)C[C@H]3N4)cc2)cc1 (stereo not given in full)	i	i	53!	?
COc1cccc(S(=O)(=O)Nc2ccc3c(c2)C(=O)N(C)C[C@H](OC)[C@H](C)CN(Cc2ccccc2F)[C@@H](C)CO3)c1	-18.4!	i	i	i
CCN(CC)CCNC(=O)c1cc2c(=O)n(CC)c3ccccc3c2s1	i	i	i	63
